Experimental data gathered from unrelated publications.
BCHE: Cholinesterase (BCHE, Homo sapiens, UniProt P06276)
Oprk1: Kappa-type opioid receptor (Oprk1, Mus musculus, UniProt P33534)
MC4R: Melanocortin receptor 4 (MC4R, Homo sapiens, UniProt P32245)

SMILES | target | test | test system | conditions | quantity | result
COc1cc(/C=C/C(=O)O)ccc1OCc1cn(CC(=O)Nc2ccc(C)cc2)nn1 | BCHE | enzyme activity, inhibitor, Ellman |  | 40 µM | inhibition | 48.5%
CC(C)[C@@H](CN1CCc2ccccc2C1)NC(=O)Cc1c[nH]c2ccccc12 | Oprk1 | ligand displacement, radioligand |  | 10 µM | inhibition | 89.1%
CC(C)CC(=O)OC[C@H]1O[C@@](C#N)(c2ccc3c(N)ncnn23)[C@H](O)[C@@H]1O | MC4R | cell-free assay |  | 20 µM | inhibition | 6%
[2H]c1c([2H])c([C@]2([2H])CCCN2C(=O)C(C)(C)Oc2ccc3cn[nH]c3c2)c([2H])c([2H])c1C([2H])([2H])[2H] | Peripheral plasma membrane protein CASK (CASK, Homo sapiens, UniProt O14936) | binding, competition with immobilised ligand |  | 1 µM | remaining binding | 89%
CN1CCC[C@H]1c1cccnc1 | Muscarinic acetylcholine receptor M5 (CHRM5, Homo sapiens, UniProt P08912) | ligand displacement |  | 50 µM | inhibition | -4.76%
COc1cc(/C=C/C(=O)O)ccc1OCc1cn(CC(=O)Nc2ccccc2C)nn1 | BCHE | enzyme activity, inhibitor, Ellman |  | 40 µM | inhibition | 44.6%
Cc1c(CC(=O)N[C@@H](CN2CCc3ccccc3C2)C(C)C)cccc1[N+](=O)[O-] | Oprk1 | ligand displacement, radioligand |  | 10 µM | inhibition | 95.1%
CCCC[C@H](NC(C)=O)C(=O)N[C@@H](C)C(=O)N[C@@H](Cc1c[nH]cn1)C(=O)N[C@@H](Cc1ccccc1)C(=O)N[C@@H](CCCNC(=N)N)C(=O)N[C@H](Cc1c[nH]c2ccccc12)C(=O)N[C@@H](CC(=O)O)C(=O)N[C@@H](CCCNC(=N)N)C(=O)N[C@@H](Cc1ccccc1)C(=O)N[C@@H](C(=O)N1CCC[C@@H]1C(N)=O)C(C)C | MC4R | cAMP, agonist | CHO-K1 |  | Emax | 100%
CC(C)[C@@H](CN1CCc2ccccc2C1)NC(=O)c1cccc(-c2cccc(O)c2)c1 | Oprk1 | ligand displacement, radioligand |  | 10 µM | inhibition | 94.2%
COc1cc(/C=C/C(=O)O)ccc1OCc1cn(CC(=O)Nc2cccc(Cl)c2)nn1 | BCHE | enzyme activity, inhibitor, Ellman |  | 40 µM | inhibition | 15.3%
